Experimental data of several laboratories.
Compare with care: the assays were run in different laboratories.

CC[C@H](C)[C@H](NC(=O)[C@H](CC(C)C)NC(=O)[C@H](Cc1c[nH]c2ccccc12)NC(=O)[C@H](CCC(N)=O)NC(=O)[C@@H](NC(=O)[C@H](Cc1ccccc1)NC(=O)[C@H](C)NC(=O)[C@H](CCCCNC(=O)COCCOCCNC(=O)COCCOCCNC(=O)CC[C@H](NC(=O)CCCCCCCCCCCCCCCCCCC(=O)O)C(=O)O)NC(=O)[C@H](CCC(N)=O)NC(=O)[C@H](C)NC(=O)[C@@H](NC(=O)[C@H](CCCCN)NC(=O)[C@H](CC(=O)O)NC(=O)[C@H](CC(C)C)NC(=O)C(C)(C)NC(=O)[C@@H](NC(=O)[C@H](CO)NC(=O)[C@H](Cc1ccc(O)cc1)NC(=O)[C@H](CC(=O)O)NC(=O)[C@H](CO)NC(=O)[C@@H](NC(=O)[C@H](Cc1ccccc1)NC(=O)[C@@H](NC(=O)CNC(=O)[C@H](CCC(=O)O)NC(=O)C(C)(C)NC(=O)[C@@H](N)Cc1ccc(O)cc1)[C@@H](C)O)[C@@H](C)O)[C@@H](C)CC)[C@@H](C)CC)C(C)C)C(=O)N[C@@H](C)C(=O)NCC(=O)NCC(=O)N1CCC[C@H]1C(=O)N[C@@H](CO)C(=O)N[C@@H](CO)C(=O)NCC(=O)N[C@@H](C)C(=O)N1CCC[C@H]1C(=O)N1CCC[C@H]1C(=O)N1CCC[C@H]1C(=O)N[C@@H](CO)C(N)=O  Cmax (human, plasma; subcutaneous, 4.5 mg, multiple doses, healthy volunteers): 884 ng/mL
Cc1nc2c(=O)n(C)c(=O)nc-2n(C)n1  efflux ratio (Caco-2): 1
C[C@]12CC[C@H](O)CC1=CC[C@@H]1[C@@H]2CC[C@]2(C)C(n3cnc4ccccc43)=CC[C@@H]12.Cl  Tmax (mouse, plasma; oral, 10 mg/kg): 25.2 min
C=C(C)[C@@H]1CC[C@]2(NCCN3CCS(=O)(=O)CC3)CC[C@]3(C)[C@H](CC[C@@H]4[C@@]5(C)CC=C(C6=CC[C@@](COc7ncccc7C#N)(C(=O)O)CC6)C(C)(C)[C@@H]5CC[C@]43C)[C@@H]12  Cmax (human, plasma; oral, 100 mg, single dose, fasted, tablet): 228 ng/mL
c1cc([C@H]2CC[C@]3(CC2)OO[C@]2(O3)C3CC4CC(C3)CC2C4)ccc1OCCN1CCOCC1  Cmax (human, plasma; oral, 200 mg, patients): 339 ng/mL
Cc1ccccc1C(=O)NN=Cc1ccc(O)c(Br)c1  Tmax (mouse, plasma; intraperitoneal, 0.8 mg/kg): 30 min
N=c1c2c(-c3ccccc3)c(-c3ccccc3)n(Cc3ccccc3)c2ncn1[C@H]1CC[C@H](O)CC1  efflux ratio (Caco-2; 3 µM, 2 h, pH 7.4): 10
CC(=C/C=C/C(C)=C/C(=O)O)/C=C1\CCCc2ccccc21  Cmax (human, plasma; oral, 20 mg, single dose, fasted, healthy volunteers): ~70 ng/mL
N=C(N)NCCC[C@@H](NC(=O)[C@@H](N)Cc1ccccc1)C(=O)N[C@@H](Cc1ccccc1)C(=O)N[C@@H](CCCCN)C(N)=O  Cmax (human, plasma; subcutaneous, 5 mg, multiple doses, once daily, patients): 212 ng/mL
C[C@]12CC[C@H](n3ccnc3)CC1=CC[C@@H]1[C@@H]2CC[C@]2(C)C(n3cnc4ccccc43)=CC[C@@H]12.Cl  Tmax (male CD-1 mouse, plasma; oral, 10 mg/kg): 800 min
NCC(=O)Nc1ccc(-n2nc(C(F)(F)F)cc2-c2ccc3c(ccc4ccccc43)c2)cc1  Tmax (mouse, plasma; oral, 80 mg/kg, single dose): 600 min
N#Cc1cc(NC(=O)[C@H]2c3ccccc3C(=O)N(CC(F)(F)F)[C@@H]2c2cccnc2)ccc1F  NOAEL (general toxicity; beagle dog; oral, multiple doses): 30 mg/kg
COc1ccc2[nH]cc(CCNc3nccc(Nc4cccc5c4ccn5C)n3)c2c1  Tmax (mouse, plasma; intravenous, 9.5 mg/kg): 4.8 min
